{"source": "paper PMC3960997", "about": "(Biochimica et biophysica acta, 2013)", "molecules": {"B1": {"name": "Human N-terminal GST tagged C-terminal TDP-43 (261-414 aa) (domain or fragment, UniProt Q13148 261-414, looked up)", "chain": "EPKHNSNRQLERSGRFGGNPGGFGNQGGFGNSRGGGAGLGNNQGSNMGGGMNFGAFSINPAMMAAAQAALQSSWGMMGMLASQQNQSGPSGNNQNQGNMQREPNQAFGSGNNSYSGSNSGAAIGWGSASNAGSGSGFNGGFGSSMDSKSSGWGM"}}, "key": {"full length TDP-43 [1]": {"molecular_target": "T1, full length TDP-43 (Homo sapiens, UniProt Q13148)", "T1 sequence (Q13148 whole entry)": "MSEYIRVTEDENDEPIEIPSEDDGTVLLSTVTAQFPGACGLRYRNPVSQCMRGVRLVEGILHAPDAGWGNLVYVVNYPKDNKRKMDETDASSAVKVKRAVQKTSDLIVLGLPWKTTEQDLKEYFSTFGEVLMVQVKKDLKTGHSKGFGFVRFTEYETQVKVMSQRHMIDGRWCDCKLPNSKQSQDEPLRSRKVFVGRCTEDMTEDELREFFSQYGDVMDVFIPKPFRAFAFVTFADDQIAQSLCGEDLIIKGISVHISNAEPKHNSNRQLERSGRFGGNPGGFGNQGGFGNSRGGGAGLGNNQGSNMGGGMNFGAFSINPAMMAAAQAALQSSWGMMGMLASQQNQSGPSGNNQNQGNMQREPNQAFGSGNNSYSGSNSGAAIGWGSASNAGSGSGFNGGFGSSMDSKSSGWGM", "assay": "Inhibition of bt-TG12 binding to full length TDP-43", "method_in_brief": "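In the same Tris pH 7.0 buffer, GST-tagged full-length TDP-43 (1.6 nM) was preincubated 15-30 min at RT with test-compound dilutions. 1.0 nM biotinylated TG12 was then added for 2 hr at RT. Streptavidin Tb donor and anti-GST d2 acceptor (2.6 μg/mL) were added for 1 hr, then time-resolved fluorescence 665/620 ratio. IC50 from three-parameter dose-response fit; geometric means of four determinations.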"}, "full length TDP-43 [2]": {"molecular_target": "T1, full length TDP-43", "assay": "Inhibition of UBQLN2 binding to full length TDP-43", "method_in_brief": "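Test-compound dilutions were preincubated 15-30 min at room temperature with GST-tagged full-length TDP-43 (100 ng/mL, 1.6 nM) in 20 mM Tris pH 7.0, 2 mM MgCl₂, 0.05% CHAPS, 1% glycerol. HIS-UBQLN2 (100 ng/mL, 1.4 nM) was added for 2 hr at RT. Anti-GST Tb donor plus anti-HIS d2 acceptor were added for 1 hr. Read-out was TR-FRET 665/620 nm ratio (ex 330 nm). IC50 from three-parameter fit; geometric mean of four determinations.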"}, "full length TDP-43 [3]": {"molecular_target": "T1, full length TDP-43", "assay": "Mode of inhibition of UBQLN2 binding to full length TDP-43", "method_in_brief": "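Saturation series: GST-tagged full-length TDP-43 (100 ng/mL, 1.6 nM) with HIS-UBQLN2 (1.0–60 nM), plus oligonucleotide (0–1 μM) or test compound (0–32 μM), 2 hr at RT. Anti-GST/anti-HIS HTRF antibodies were added for 1 hr; nonspecific binding taken without TDP-43. Global nonlinear fits to mixed versus noncompetitive inhibition models compared by F-test; Ki from global model. Duplicates, repeated at least three times.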"}, "[4]": {"molecular_target": "T2, C-terminal TDP-43 (261-414 aa) (Homo sapiens, UniProt Q13148)", "assay": "Mode of inhibition of UBQLN2 binding to C-terminal TDP-43", "method_in_brief": "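GST-tagged C-terminal TDP-43 (261-414 aa, 4.6 nM) was incubated 2 hr at RT with a HIS-UBQLN2 concentration series, with no test compound or 1, 3.2, 10 or 32 μM. Anti-GST/anti-HIS HTRF antibodies were added for 1 hr, then TR-FRET ratio; nonspecific binding measured without TDP-43. Saturation isotherms globally fitted to a competitive inhibition model. Duplicates, repeated at least three times.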"}, "[5]": {"molecular_target": "T2, C-terminal TDP-43 (261-414 aa)", "assay": "UBQLN2 saturation binding to C-terminal TDP-43", "conditions": "read-out: KD for UBQLN2 binding to C-terminal TDP-43, C-terminal TDP-43 (261-414 aa) 4.6 nM, n=4"}, "full length TDP-43 [6]": {"molecular_target": "T1, full length TDP-43", "assay": "Mode of inhibition of bt-TG12 binding to full length TDP-43", "conditions": "F-test comparison of global fits with the mixed inhibition model", "method_in_brief": "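Biotinylated TG12 (3–1300 pM) was incubated 2 hr at RT with GST-tagged full-length TDP-43 (1.6 nM), without or with HIS-UBQLN2 (1.0, 3.2, 10, 32 nM). Streptavidin Tb donor and anti-GST d2 acceptor (2.6 μg/mL) were added for 1 hr; nonspecific binding measured without TDP-43. Global nonlinear fits to mixed versus noncompetitive inhibition models compared by F-test. Duplicates, repeated at least three times.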"}, "[7]": {"molecular_target": "T3, N-terminal TDP-43 (1-260 aa) (Homo sapiens, UniProt Q13148)", "T3 sequence (Q13148 1-260)": "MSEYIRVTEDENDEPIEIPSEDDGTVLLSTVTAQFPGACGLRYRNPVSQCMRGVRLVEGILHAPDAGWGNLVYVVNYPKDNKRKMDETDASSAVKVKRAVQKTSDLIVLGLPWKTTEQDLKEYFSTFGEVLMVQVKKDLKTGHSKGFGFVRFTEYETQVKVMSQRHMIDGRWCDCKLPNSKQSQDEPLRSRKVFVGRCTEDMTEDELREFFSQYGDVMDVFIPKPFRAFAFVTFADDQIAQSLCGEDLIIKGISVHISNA", "assay": "UBQLN2 saturation binding to N-terminal TDP-43", "conditions": "N-terminal TDP-43 (1-260 aa) 2.2 nM, data not shown"}, "[8]": {"molecular_target": "T3, N-terminal TDP-43 (1-260 aa)", "assay": "Inhibition of bt-TG12 binding to N-terminal TDP-43", "conditions": "1.0 nM bt-TG12, N-terminal TDP-43 2.2 nM, n=3", "method_in_brief": "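GST-tagged N-terminal TDP-43 (1-260 aa; 100 ng/mL, 2.2 nM) was incubated 2 hr at RT with 1.0 nM biotinylated TG12 and either unlabeled oligonucleotide (1 pM–1 μM) or HIS-UBQLN2 (0.3 pM–0.3 μM). Streptavidin Tb donor plus anti-GST d2 acceptor (2.6 μg/mL) were added for 1 hr. Normalized to % bound (0% = 1.0 μM unlabeled TG12); IC50 from three-parameter fit. Duplicates, experiment repeated three times.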"}, "[9]": {"molecular_target": "N-terminal 6XHIS tagged full length UBQLN2 (human, UniProt Q9UHD9 1-624)", "sequence (Q9UHD9 whole entry)": "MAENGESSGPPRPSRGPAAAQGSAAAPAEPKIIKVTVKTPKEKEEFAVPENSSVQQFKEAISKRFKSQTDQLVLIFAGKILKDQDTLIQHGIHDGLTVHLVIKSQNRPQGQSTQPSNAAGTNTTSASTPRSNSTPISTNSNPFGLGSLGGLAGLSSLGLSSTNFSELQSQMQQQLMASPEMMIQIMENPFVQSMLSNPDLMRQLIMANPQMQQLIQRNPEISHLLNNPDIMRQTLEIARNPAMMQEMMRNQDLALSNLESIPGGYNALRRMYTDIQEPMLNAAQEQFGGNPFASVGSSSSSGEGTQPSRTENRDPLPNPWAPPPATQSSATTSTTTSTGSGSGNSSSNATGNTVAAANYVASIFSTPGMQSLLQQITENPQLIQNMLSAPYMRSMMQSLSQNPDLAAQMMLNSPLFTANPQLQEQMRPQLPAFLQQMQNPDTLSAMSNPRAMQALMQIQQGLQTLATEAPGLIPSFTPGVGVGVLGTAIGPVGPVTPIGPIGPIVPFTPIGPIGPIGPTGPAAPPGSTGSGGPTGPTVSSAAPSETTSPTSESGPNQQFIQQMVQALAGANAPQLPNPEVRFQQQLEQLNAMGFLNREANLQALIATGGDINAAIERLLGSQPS", "assay": "AlphaScreen or HTRF"}}}
{"molecule": "5′-CTGCTTTTTGCCTGTACTGGGTCTCTGTGGTT-3′ (DNA CTGCTTTTTGCCTGTACTGGGTCTCTGTGGTT; chemistry not given here) [TAR32, reference compound]", "values": [{"measurement": "Fold IC50 relative to TG12 for inhibition of nucleic acid binding", "setting": "full length TDP-43 [1]; bt-TG12 binding to full length TDP-43", "value": "~ 10 fold"}, {"measurement": "IC50", "setting": "full length TDP-43 [1]; read-out: IC50 (95% CI) inhibition of bt-TG12 binding to full length TDP-43, 1.0 nM bt-TG12, TDP-43 1.6 nM, geometric mean of four determinations (Section 2.4)", "value": 16, "unit": "nM"}]}
{"molecule": "COc1ccc(-c2cc(NCCCN(C)C)c3ccccc3n2)cc1", "note": "[AAQ1, (3-{[2-(4-methoxyphenyl)quinolin-4-yl]amino}propyl)dimethylamine]", "values": [{"measurement": "IC50", "setting": "full length TDP-43 [2]", "value": 5.5, "unit": "µM"}, {"measurement": "Fold less potent for inhibition of UBQLN2 binding compared to inhibition of nucleic acid binding to TDP-43", "setting": "full length TDP-43 [2]; full length TDP-43", "value": 5, "unit": "fold"}, {"measurement": "Ki", "setting": "full length TDP-43 [3]", "value": 3.4, "unit": "µM"}, {"measurement": "Mode of inhibition of UBQLN2 binding to full length TDP-43", "setting": "full length TDP-43 [3]; F-test comparison of global fits with the mixed inhibition model", "value": "competitive"}, {"measurement": "Ki", "setting": "[4]", "value": 4.2, "unit": "µM"}, {"measurement": "Mode of inhibition of UBQLN2 binding to C-terminal TDP-43", "setting": "[4]; C-terminal TDP-43 (261-414 aa)", "value": "competitive"}, {"measurement": "IC50", "setting": "full length TDP-43 [1]", "value": 1000, "unit": "nM"}]}
{"molecule": "CN(C)CCN(C)c1cc(-c2ccccc2)nc2ccccc12", "note": "[AAQ2, N-[2-(dimethylamino)ethyl]-N-methyl-2-phenylquinolin-4-amine]", "values": [{"measurement": "IC50", "setting": "full length TDP-43 [2]", "value": "> 0.1", "unit": "µM"}, {"measurement": "IC50 inhibition of UBQLN2 binding to TDP-43", "setting": "full length TDP-43 [2]; 1.4 nM UBQLN2, TDP-43 1.6 nM", "value": "no activity"}, {"measurement": "IC50", "setting": "full length TDP-43 [1]", "value": "> 100", "unit": "nM"}, {"measurement": "IC50 inhibition of bt-TG12 binding to TDP-43", "setting": "full length TDP-43 [1]; 1.0 nM bt-TG12, TDP-43 1.6 nM", "value": "no activity"}]}
{"molecule": "UBQLN2: N-terminal 6XHIS tagged full length UBQLN2 protein, custom made by ProteinTech Group", "values": [{"measurement": "Kd", "setting": "[5]", "value": 8.7, "unit": "nM"}, {"measurement": "Mode of inhibition of bt-TG12 binding to full length TDP-43", "setting": "full length TDP-43 [6]", "value": "noncompetitive"}, {"measurement": "UBQLN2 binding to N-terminal TDP-43", "setting": "[7]", "value": "unable to detect appreciable UBQLN2 binding"}, {"measurement": "IC50 for inhibition of bt-TG12 binding to N-terminal TDP-43", "setting": "[8]", "value": "unable to inhibit"}]}
{"molecule": "B1", "values": [{"measurement": "Kd", "setting": "[9]", "value": 8.7, "unit": "nM"}]}
